Gli-Sufu antag – Gli-Sufu pathway antagonism | Sufu-KO-LIGHT fibroblasts, Gli luciferase reporter luminescence | inhibition, % at 5 µM | hit rate 0.74% among 340,000 | AID 588413;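 active = inhibition above about 55%, limit read from the data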;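 note: 0% = DMSO-treated cells and 100% = wells with medium but no cells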
697 NFkB inh – inhibitors of the PMA/ionomycin-induced NF-kB reporter in 697 B cells; 697 B-cell NF-kB luciferase reporter, 16 h; inhibition, % at 4 µM; hit rate 0.33% among 330,000; in the data active = inhibition above about 35%
XBP1 UPR activ – adaptive UPR (XBP1) activation | CHO-XBP1 luciferase reporter, IRE1-XBP1 UPR activation, luminescence; percent of tunicamycin response, DMSO as zero | activation, % at 20 µM | hit rate 0.33% among 330,000 | AID 463104;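 active = versus positive control, 20 µM dose yields 30% or more activation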;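 note: 100% = tunicamycin at 10 µg/mL and 0% = DMSO only wells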
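Material: CHO cell line with stable XBP1 luciferase reporter; schedule: 16-18 h cell attachment at 37 °C, then 6 h compound exposure; signal: glow luminescence from Steady-Glo reagent; medium: serum-containing F12 medium, 10% FBS; benchmarks: tunicamycin 10 µg/mL and vehicle-only wells; read-out: percent activation relative to tunicamycin reference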
CHOP UPR activ – apoptotic UPR (CHOP) activation; CHO-CHOP luciferase reporter, luminescence; percent of tunicamycin response over DMSO baseline; activation, % at 10 µM; hit rate 0.34% among 330,000; AID 449763;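 active = at 10 µM dose, activation of 40% or more, normalized to positive control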;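 note: 100% = tunicamycin at 10 µg/mL and 0% = DMSO alone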
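Test system: CHO-CHOP cells, stable luciferase reporter of PERK-eIF2a-CHOP signalling | Quantity: 500 CHO-CHOP cells per well | Buffer or medium: F12 plus 10% serum | Compound dosing: 10 µM single point, 0.5% DMSO | Schedule: 6 h compound treatment, 37 °C | Signal: Luciferase luminescence | Control set: Tunicamycin high control, DMSO low control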
Jurkat NFkB inh – lowers PMA/ionomycin-induced NF-kB signal in Jurkat cells; hit rate 0.53% among 330,000; PMA/ionomycin-induced NF-kB luciferase reporter, luminescence; AID 435003; inhibition, % at 4 µM; in the data active = inhibition above about 50%
CHOP inhibitor – inhibitors of CHOP induction in ER stress response; inhibition, % at 10 µM; CHO-K1 CHOP-promoter luciferase, tunicamycin-induced, 15-18 h; AID 2732; hit rate 3.8% among 220,000;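 active = compounds that reduced the stress-induced luciferase reporter signal by more than about 70% of percent inhibition, limit read from the data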;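 note: 0% = tunicamycin plus vehicle and 100% = wells without tunicamycin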
Gli antag conf – Gli-SUFU antagonism confirmation, single concentration | shares compounds with Gli-Sufu antag | Sufu-KO-LIGHT cells, Gli luciferase reporter, luminescence | inhibition, % at 5 µM | hit rate 40% among 2,500 | AID 602428;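 active = mean inhibition at 5 µM reaching about 45%, limit read from the data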;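 note: plate controls were DMSO-treated cells for no effect and wells lacking cells for full effect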
SufuKO cytotox – cytotoxicity counter-screen for Gli-SUFU antagonists | shares compounds with Gli-Sufu antag | cytotoxicity, % at 5 µM | AID 651994 | hit rate 32% among 2,500 | Sufu-KO-LIGHT cells cytotoxicity, ATP luminescence;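 active = mean cytotoxicity at 5 µM above about 25%, limit read from the data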;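 note: cells exposed to compound overnight for roughly 16 to 18 hours; plate controls were DMSO wells with cells for no effect and medium without cells for full effect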
Wnt3a counter – Wnt3a reporter inhibition counter-screen; Wnt-LIGHT cells, Wnt3a-driven luciferase reporter, luminescence; inhibition, % at 6.25 µM; shares compounds with Gli-Sufu antag; hit rate 20% among 2,500;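 active = mean inhibition above about 25%, limit read from the data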
Numbers without * were called inactive; · = not tested or not shown. Most compounds without a hit are left out; they make up all but 3.9% or so of the library.

SMILES	Gli-Sufu antag	697 NFkB inh	XBP1 UPR activ	CHOP UPR activ	Jurkat NFkB inh	CHOP inhibitor	Gli antag conf	SufuKO cytotox	Wnt3a counter
Cc1ccc(NC(=O)CN(C)C2CCCCC2)cc1Cl	22.3	14.3	-3.3	-0.6	-1.7	·	·	·	·
Cc1ccc(OCCNC(=O)/C=C/c2ccc([N+](=O)[O-])cc2)cc1C	2.2	0.8	0.2	1.3	-12.9	5.2	·	·	·
Cc1c(C(=O)N(CCC#N)c2ccccc2)sc2nc3n(c(=O)c12)CCCC3	-5.0	-2.1	-1.3	3.8	5.8	·	·	·	·
Cc1cc(Cl)ccc1NC(=O)c1ccc2c(c1)OCO2	-94.8	-89.5	1.6	6.1	-81.0	·	·	·	·
CSc1nc(N)nc2c1ncn2CC(=O)N1CCN(Cc2c(C)cc(C)cc2C)CC1	51.4	25.9	6.4	7.4	33.5	·	62.0*	26.7*	43.7*
Cc1cc(=O)n2[nH]c(=O)c(N=Nc3ccccc3)c2[nH]1	7.4	11.6	-1.6	0.8	13.9	12.0	·	·	·
Cc1cc(NC(=O)C(C)SCC(=O)N(C)CC(=O)Nc2ccccc2Br)no1 (stereo not drawn)	-7.7	-1.7	-2.7	0.3	9.8	·	·	·	·
COc1ccc(-c2cn(-c3ccc(OC)cc3)c3[n+]2-c2ccccc2CC3)cc1	88.4*	27.2	-4.2	-1.3	40.2	14.4	90.9*	46.5*	25.9*
CC(=O)N(c1ccccc1)C1CCCC1	9.7	0.8	-0.9	0.7	9.6	18.2	·	·	·
OC1(c2ccccc2)Cc2cccc[n+]2C1c1ccccc1 (stereo not drawn)	-0.5	-2.1	-1.2	1.1	-15.4	-0.2	·	·	·
O=C(NC1CCCC1)c1cc(COc2ccc3ncccc3c2)on1	53.9	-20.3	-1.9	1.8	45.5	55.0	63.2*	24.1	21.2
CCCOP(=O)(OCCC)c1nc(-c2ccccc2)oc1NCc1ccccc1	-2.3	-0.1	0.9	-1.8	-2.9	66.3	·	·	·
Cc1cnc(C(=O)Oc2ccc(-c3ccccc3)cc2)cn1	-8.7	9.2	1.9	0.6	-18.5	·	·	·	·
Cc1noc(NS(=O)(=O)c2ccc(NC(=O)c3cnc4n(c3=O)CCS4)cc2)c1C	95.4*	10.7	-2.8	0.3	6.9	20.5	15.1	4.0	-8.0
C[n+]1c2n(c3ccccc31)N=C(c1ccc(Cl)cc1)CS2	61.4*	-15.9	-0.7	-2.7	9.0	3.1	65.6*	37.4*	-8.6
Cc1ccc(CNc2nc(C)cs2)cc1	73.1*	-96.0	-3.0	2.7	-71.0	·	-59.5	20.7	-59.1
O=C1/C(=C/c2ccccc2O)SC(=S)N1Cc1cccnc1	72.2*	8.2	-1.3	0.3	9.2	6.2	31.5	8.9	-102.4
O=C(c1cc2sccc2n1Cc1ccc(F)cc1)N1CCN(c2nc3ccccc3s2)CC1	63.8*	-43.9	-2.5	9.9	34.0	58.6	69.7*	26.6*	-16.4
Cc1ccnc(NC(=O)c2ccc(S(=O)(=O)NCc3ccco3)cc2)c1	-9.6	-27.6	2.2	0.3	-23.0	·	·	·	·
Cc1cc(C)c(C(N)=O)c(SCC(=O)c2cc(C)n(-c3cc(C)on3)c2C)n1	51.4	9.2	1.1	2.2	1.6	·	59.5*	33.5*	12.9
OCCC1CN(Cc2cc(F)ccc2F)CCN1CCCc1ccccc1 (stereo not drawn)	52.6	-22.9	-3.0	0.0	-2.8	·	12.6	17.6	-39.6
COC(=O)c1ccc(Nc2nc(C)nc3c2nnn3Cc2ccccc2)cc1	5.8	12.1	-0.2	-0.6	9.9	·	·	·	·
CCC(=O)c1ccc(Oc2nc3c(c(=O)n(C)c(=O)n3C)n2CC)cc1	7.5	-23.9	-1.6	0.5	7.1	·	·	·	·
NS(=O)(=O)c1ccc(OC(=O)CNC(=O)OCc2ccccc2)cc1	-2.6	19.0	-2.5	-1.5	0.0	·	·	·	·
